PTEN del growth = PTEN-deleted cell growth suppression | HCT116 PTEN-null viability, CellTiter-Glo, 60 h; hits give low values | viability, % at 10 µM | 140,000 tested, 1.2% active;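 active means viability at or below a set limit, 4 SD under the median of all tested compounds, cut at about 3.7% in these data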;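 further: PTEN knockout HCT116 line with beta catenin targeted HCT116 as companion control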
TNAP inh hiacc = blocks human TNAP under high phosphate acceptor concentration | purified TNAP, CDP-star luminescence, 1 M DEA | P05186 | 200,000 tested, 0.03% active | inhibition, % at 20 µM | AID 1135;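 active means over 50% inhibition of tissue-nonspecific alkaline phosphatase at 20 µM in the single-dose screen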;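 further: plate controls were DMSO wells for no effect and EDTA-quenched wells as full inhibition for full effect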
Target sequence (P05186 whole entry, looked up): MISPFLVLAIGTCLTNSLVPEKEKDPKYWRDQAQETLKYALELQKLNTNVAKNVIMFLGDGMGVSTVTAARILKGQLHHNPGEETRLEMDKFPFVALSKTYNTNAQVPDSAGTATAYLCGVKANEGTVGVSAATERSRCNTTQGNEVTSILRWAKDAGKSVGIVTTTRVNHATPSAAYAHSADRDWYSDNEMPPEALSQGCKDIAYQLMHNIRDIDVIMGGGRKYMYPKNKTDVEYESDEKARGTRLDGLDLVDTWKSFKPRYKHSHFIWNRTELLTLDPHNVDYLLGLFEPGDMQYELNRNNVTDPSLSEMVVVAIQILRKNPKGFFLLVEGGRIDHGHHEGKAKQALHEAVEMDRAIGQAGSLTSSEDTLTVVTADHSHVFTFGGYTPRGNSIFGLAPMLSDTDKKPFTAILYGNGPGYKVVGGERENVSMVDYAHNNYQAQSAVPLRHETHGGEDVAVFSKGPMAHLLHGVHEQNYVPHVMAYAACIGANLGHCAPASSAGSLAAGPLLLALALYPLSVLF
TNAP act hiacc = TNAP (human) activation, high acceptor; activation factor at 20 µM; AID 1136; 200,000 tested, under 10 active; P05186; purified TNAP, CDP-star luminescence, 1 M DEA, 30 min; hits give high values; 0 = EDTA background, 1 = DMSO-only activity;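 active means activation factor at least 2 at 20 µM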
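system = human TNAP | amount = enzyme diluted 1/800 final | reagent = 100 µM CDP-star substrate | signal = luminescent substrate turnover signal | dosing = one dose, 20 µM | benchmarks = EDTA negative control, DMSO positive control | measure = activation factor | timing = 30 min reaction, room temperature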
HCT116 bCat-KO = beta-catenin-lacking colon tumor cell growth suppression; HCT116 beta-catenin knockout viability, CellTiter-Glo, 60 h; hits give low values; 140,000 tested, 1.5% active; AID 818; viability, % at 10 µM;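 active means viability at or under a set limit, the compound median less 4 SD, cut at about 6% in these data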;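 further: 0% = Hyamine 1622 control at 20 µM and 100% = untreated cell control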
TNAP inh noacc = blocks human TNAP activity with no phosphate acceptor present; P05186; 200,000 tested, 0.26% active; purified TNAP, CDP-star luminescence, 30 min; inhibition, % at 20 µM;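 active means tissue-nonspecific alkaline phosphatase inhibition above about 50% at 20 µM in the single-dose screen, limit read from the data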;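 further: 0% = DMSO negative control and 100% = EDTA positive control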
Lmaj promast = inhibitors of Leishmania major promastigote growth; Leishmania major promastigotes, resazurin fluorescence viability; inhibition, % at 10 µM; 200,000 tested, 9% active; in the data active means inhibition above about 50%;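 further: promastigotes grown with compound for 44 hours at 28 °C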
Numbers without * were called inactive; / = not tested or not shown. Rows were chosen to be rich in hits. Some 9.6% of all compounds tested hit in one or more screens of this group.

SMILES | PTEN del growth | TNAP inh hiacc | TNAP act hiacc | HCT116 bCat-KO | TNAP inh noacc | Lmaj promast
COc1ccc(-c2nn(-c3ccccc3)cc2CO)cc1OC | 91 | -6 | 1.1 | 100 | -14 | -8
Cc1[nH]n(-c2nc(-c3ccc(Cl)cc3)cs2)c(=O)c1N=Nc1ccc(O)cc1 | / | 24 | 0.8 | / | 24 | 71*
CCCCc1ccc(-c2csc(/C(C#N)=C\c3ccc(C)o3)n2)cc1 | 87 | 4 | 1 | 95 | -1 | -2
Cc1ccc(-c2ccc(=O)n(CC(=O)NCc3ccc(F)cc3)n2)cc1 | / | 0 | 1 | / | -4 | 3
Cc1cc(Br)ccc1OCC(=O)NNC(=O)Cc1ccccc1 | 98 | -2 | 1 | 85 | -52 | -6
COc1ccc(C(=O)NNC(=O)CSc2nnc(-c3cccnc3)o2)cc1 | / | -1 | 1 | / | -29 | -5
C=CCNC(=S)NS(=O)(=O)c1cccs1 | / | -2 | 1 | / | 0 | -9
COc1ccc(N(CC(=O)NCCC2=CCCCC2)S(=O)(=O)c2ccc(C)cc2)cc1OC | / | -4 | 1 | / | 1 | 85*
O=S(=O)(NCC(c1cccnc1)N1CCOCC1)c1ccccc1 (stereo unspecified) | / | -3 | 1 | / | -10 | -2
COc1ccc(CCNC(=O)Nc2ccccc2[N+](=O)[O-])cc1 | / | -3 | 1 | / | -6 | -2
O=C(Nc1nnc(C2CC2)s1)C1Cc2ccccc2CN1S(=O)(=O)c1ccccc1F (stereo unspecified) | 17 | 0 | 1 | 20 | 1 | 100*
CCN1CCN(c2cc(C)c3cc(NC(=S)NCCCN4CCc5ccccc5C4)ccc3n2)CC1 | / | -4 | 1 | / | -29 | 100*
CC1=CC(=O)c2c(O)ccc(O)c2C1=O | / | 12 | 0.9 | / | 18 | 98*
COc1ccc(C(=O)OCC(=O)N(C)C2CCS(=O)(=O)C2)cc1S(=O)(=O)N1CCCc2ccccc21 (stereo unspecified) | / | -5 | 1.1 | / | -11 | -5
COc1cc(NC(=S)N2CCN(C)CC2)c(OC)cc1Cl | / | -5 | 1 | / | -13 | 5
CCN1C=C(C(=O)OC)C(c2cccc(OC)c2OC)C(C(=O)OC)=C1 | / | -8 | 1.1 | / | -21 | -7
CCOc1ccccc1NC(=S)N(Cc1cc2ccc(C)cc2[nH]c1=O)CC1CCCN1CC (stereo unspecified) | 1.2* | 2 | 1 | 2.5* | -52 | 9
Cc1cccc(Oc2nc(CN3CCOCC3)nc3sc4c(c23)CCCC4)c1 | 63 | -1 | 1 | 68 | -19 | 99*
COc1cc2c(cc1OC)C(C1C(=O)CCCC1=O)N(C(=O)CCl)CC2 (stereo unspecified) | 99 | -5 | 1.1 | 94 | -9 | 29
CC1CCN(CCCNC(=O)c2ccc3c(=O)n(Cc4ccc(Cl)cc4)c(=S)[nH]c3c2)CC1 | / | -2 | 1 | / | -6 | 100*
O=C(C1COc2ccccc2O1)N1CCN(Cc2ccc3c(c2)OCO3)CC1 (stereo unspecified) | 88 | -5 | 1 | 81 | -18 | 89*
CC1CN(C(=O)Nc2ccccc2)c2ccccc2-[n+]2ccsc21 (stereo unspecified) | 91 | 1 | 1 | 96 | 72* | -7
O=c1[nH]c(/C=C/c2ccccc2OC(F)F)nc2c1cnn2-c1ccccc1 | 29 | -1 | 1 | 40 | -4 | 62*
Fc1ccc(COc2ccc(Br)cc2CNCc2ccncc2)cc1 | 52 | -5 | 1 | 42 | -14 | 97*
COc1ccc(-c2nnc(Nc3nc4c(OC)cccc4s3)o2)c(OC)c1 | 6 | 1 | 1 | 3.7* | -11 | 94*
SMILES | PTEN del growth | TNAP inh hiacc | TNAP act hiacc | HCT116 bCat-KO | TNAP inh noacc | Lmaj promast
Cc1sc2nc(-c3ccccc3)oc(=O)c2c1C | / | -2 | 1 | / | -10 | -2
COC(=O)Cc1c(C(=O)OC)nnn1-c1ccc(OC(F)(F)F)cc1 | / | -1 | 1 | / | -7 | -7
CCCCCn1c(SCCc2ccccc2)nc2c1c(=O)[nH]c(=O)n2C | 92 | -6 | 1.1 | 87 | -7 | 3
O=[N+]([O-])c1cncc([N+](=O)[O-])c1Nc1ccccc1Cl | / | 2 | 1 | / | 3 | 80*
CCN1c2ccccc2NC2C1C(C(C)=O)C(=O)N2c1ccc(Cl)cc1 (stereo unspecified) | 69 | -1 | 1 | 75 | -5 | 35
Brc1ccc2c(c1)OCCOCCOc1cc(Br)ccc1OCCOCCOCCO2 | 10 | -4 | 1 | 10 | -14 | 101*
O=C(NCCCN1CCOCC1)c1cc(-c2ccc(Br)cc2)on1 | 81 | 0 | 1 | 86 | -7 | 94*
Cc1noc(C)c1S(=O)(=O)N1CCCC(C(=O)NCCc2ccc(Cl)cc2)C1 (stereo unspecified) | 95 | 4 | 1 | 83 | -4 | 100*
O=C(OCCN1CCCCC1)c1ccccc1Cl | 96 | -3 | 1 | 85 | -9 | 1
CC1CC(C)(C)NC(=S)N1CCCC(=O)N1CCN(c2ccc(F)cc2)CC1 (stereo unspecified) | 101 | 0 | 1 | 93 | 16 | 82*
CC1=NN(c2ccccc2)C(=O)/C1=C\c1cn(CCC#N)nc1-c1ccc(Cl)cc1 | 82 | 0 | 1 | 85 | 17 | 21
CC(C)CCn1c(=O)c2ccccc2n2c(CN3CCCC3)nnc12 | / | -8 | 1.1 | / | -7 | 4
CCS(=O)(=O)N1CCC(C(=O)NCCCN2CCC(Cc3ccccc3)CC2)CC1 | 98 | -7 | 1.1 | 90 | -15 | 22
O=C(NC(=S)Nc1cc(S(=O)(=O)N2CCOCC2)ccc1N1CCOCC1)C1CCCC1 | / | 3 | 1 | / | 4 | 10
O=C(COc1ccccc1)Nc1ccc2[nH]c(=O)[nH]c2c1 | / | -3 | 1 | / | -4 | 90*
CC(C)Cn1c(N)c(C(=O)COC(=O)c2cc(C3CC3)nc3ccccc23)c(=O)n(C)c1=O | 54 | 2 | 1 | 67 | -2 | 57*
CCOC(=O)c1ccccc1NC(=O)c1cn(-c2ccc(OC)cc2)c(=O)c2ccccc12 | 81 | -1 | 1 | 78 | 1 | 92*
CCN(CC)c1ncnc2c1cnn2Cc1ccc(Cl)cc1 | / | -8 | 1.1 | / | -8 | 13
CCOC(=O)c1sc(NC(=O)c2ccc(C)s2)cc1C | 90 | 0 | 1 | 96 | -9 | 4
CC(=O)Oc1ccccc1C1C[C@]2(C)CC(=O)NC2N1C(C)=O (stereo partly specified) | / | -6 | 1.1 | / | -6 | -2
CC(NC(=O)COC(=O)CC(c1ccccc1)c1ccccc1)c1ccccc1 (stereo unspecified) | 95 | -5 | 1.1 | 102 | -25 | -3
CCCC(=O)Nc1ccc(Nc2ccccc2)cc1 | 89 | -2 | 1 | 93 | -3 | 64*
CC1=NNC(=O)/C1=C\c1cn(-c2ccccc2)nc1-c1ccc(Cl)cc1 | 1.4* | 0 | 1 | 1.4* | 0 | 101*
CCc1nc2c(cnn2-c2ccc(Cl)cc2)c(=O)n1-c1ccc2c(c1)OCCO2 | 6 | 2 | 1 | 3.3* | -6 | 20

High-throughput results (PubChem)
